RGS4 block = RGS4 inhibitors, primary screen, cell-based, HEK293 M3R inducible RGS4, calcium flux; B-score at 10 µM; actives 0.45% (n = 310,000); AID 463165, 2010; Fluo-4 calcium flux; active compounds read high; triggered by carbachol at its EC20; Regulator of G-protein signaling 4 (Homo sapiens), P49798;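 active = B-score, a plate-corrected calcium signal, over three deviations above library mean, with baseline fluorescence within five deviations of library mean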;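 note: RGS4 expression induced by doxycycline in cells with stable M3 receptor; B-score is computed from the integrated fluorescence ratio over baseline after carbachol; higher B-score means a larger calcium signal and so more RGS4 inhibition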
Target sequence (P49798 whole entry, looked up): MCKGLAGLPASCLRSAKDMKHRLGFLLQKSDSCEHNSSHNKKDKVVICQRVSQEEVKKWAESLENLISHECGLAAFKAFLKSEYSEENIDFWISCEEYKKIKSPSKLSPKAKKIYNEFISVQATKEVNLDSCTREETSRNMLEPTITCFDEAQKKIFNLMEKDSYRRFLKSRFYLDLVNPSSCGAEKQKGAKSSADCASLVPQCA
RGS4 pot = RGS4 potentiators or activators, primary screen, cell-based, HEK293 M3R inducible RGS4, calcium flux | carbachol calcium flux Fluo4; active compounds read low | B-score at 10 µM | actives 0.92% (n = 310,000) | AID 463111, 2010;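 active = B-score of the integrated calcium signal more than 4 SD below the library mean, with starting fluorescence not abnormally high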;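 note: negative B-score means reduced calcium response which marks RGS4 activation or potentiation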
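Assay system: HEK293 FlpIn-TREx cells, stable M3R, doxycycline-inducible RGS4 / Probe or stimulus: carbachol, ECmax concentration / Times: overnight RGS4 induction, 30 min dye load 37 °C, 20 min compound RT / Signal: kinetic calcium fluorescence imaging with Fluo4-AM dye, 2 µM / Measure: Agonist-evoked peak-minus-minimum fluorescence over baseline, integrated ratio, B score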
MrgX1 antag = antagonists of human MrgX1 receptor, primary screen, HEK293 cells, Fluo-4 calcium flux; B-score at 10 µM; Mas-related G-protein coupled receptor member X1 (Homo sapiens), Q96LB2; actives 1.3% (n = 310,000); BAM8-22 antagonism; active compounds read low;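 active = calcium-response B-score plate-corrected more than 3 library SD below zero, starting fluorescence within 5 deviations, no agonist response on first addition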;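 note: peak minus trough fluorescence over baseline after final BAM8-22 challenge near maximal dose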
Target sequence (Q96LB2 whole entry, looked up): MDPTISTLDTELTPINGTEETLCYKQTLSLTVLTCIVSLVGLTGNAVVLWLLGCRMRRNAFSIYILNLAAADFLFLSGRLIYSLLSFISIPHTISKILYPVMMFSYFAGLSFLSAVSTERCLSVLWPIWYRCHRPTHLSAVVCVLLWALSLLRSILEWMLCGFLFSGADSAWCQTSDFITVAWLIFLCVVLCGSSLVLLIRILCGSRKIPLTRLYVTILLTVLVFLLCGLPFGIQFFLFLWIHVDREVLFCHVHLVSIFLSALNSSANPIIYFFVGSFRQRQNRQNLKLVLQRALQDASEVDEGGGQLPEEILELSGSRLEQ
MrgX1 agonist = agonists of human MrgX1 receptor, primary screen, HEK293 cells, Fluo-4 calcium flux. Fluo-4 calcium fluorescence, agonist mode; active compounds read high. Mas-related G-protein coupled receptor member X1 (Homo sapiens), Q96LB2. actives 0.44% (n = 310,000). AID 588627, 2011. B-score at 10 µM;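 active = calcium response B-score plate-corrected fluorescence ratio at least 3 library SD, with starting fluorescence B-score inside 5 SD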
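System – MrgX1-expressing HEK293 cells · Incubation – cells plated overnight, dye loaded 0.5 h 37 °C, 0.5 h room temperature · Technique – kinetic Fluo-4 NW fluorescence of intracellular calcium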
MrgX1 allo act = positive allosteric modulators of MrgX1, primary screen, HEK293 cells, Fluo-4 calcium flux. B-score at 10 µM. Mas-related G-protein coupled receptor member X1 (Homo sapiens), Q96LB2. FDSS; active compounds read high. actives 0.63% (n = 310,000);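 active = plate-corrected calcium response at least 3 library SD above typical, normal starting fluorescence, not activating the receptor alone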;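 note: compound read alongside a low EC10 to EC30 dose of BAM8-22 agonist; peak minus trough fluorescence over baseline measured at the second addition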
* marks the source's active call; other numbers are inactive results. An excerpt weighted towards active compounds, which were near 3.5% of everything screened.

`O=C(NCCCc1ccccc1)C1CC1` gave RGS4 block inactive, RGS4 pot inactive, MrgX1 antag inactive, MrgX1 agonist inactive and MrgX1 allo act inactive.
Screening O=[N+]([O-])c1cccc(S(=O)(=O)Nc2ccc(-c3ccc(N4CCOCC4)nn3)cc2)c1 returned RGS4 block inactive, RGS4 pot inactive, MrgX1 antag inactive, MrgX1 agonist inactive and MrgX1 allo act 7.78*.
For NCCCC(=O)N1c2ccccc2Sc2ccccc21 the results were RGS4 block inactive, RGS4 pot -7.03*, MrgX1 antag inactive, MrgX1 agonist inactive and MrgX1 allo act inactive.
For CCSC1(SCC)N=C(N)C2(C#N)C(c3ccc(F)cc3)C12C#N (stereo not given) the results were RGS4 block inactive, RGS4 pot inactive, MrgX1 antag inactive, MrgX1 agonist 29.2* and MrgX1 allo act inactive.
For CC(C)C(C(=O)Nc1ccncc1)c1ccc(Cl)cc1 (stereo not given) the results were RGS4 block inactive, RGS4 pot inactive, MrgX1 antag -4.58*, MrgX1 agonist inactive and MrgX1 allo act inactive.
C#CCOCCOCCOCCNc1nc(N2CCN(C(=O)CCCCCCCCCCNC(=O)[C@H](CCCCN)n3cc(C[C@@H](C)CC)nn3)CC2)nc(N2CCN(C(=O)CCCCCCCCCCNC(=O)[C@@H]([C@H](C)O)n3cc(C)nn3)CC2)n1 was read as MrgX1 antag inactive, MrgX1 agonist inactive and MrgX1 allo act 6.86*.
For N#Cc1c(-c2ccccc2Cl)cc(-c2ccccc2)nc1Br the results were RGS4 block inactive, RGS4 pot -7.34*, MrgX1 antag inactive, MrgX1 agonist inactive and MrgX1 allo act inactive.
For CC(=O)N1CN(Cc2ccccn2)Cc2c1sc1c2CCCC1 the results were RGS4 block inactive, RGS4 pot inactive, MrgX1 antag inactive, MrgX1 agonist inactive and MrgX1 allo act inactive.
Screening O=C(COc1ccc([N+](=O)[O-])cc1Cl)NCCc1ccccc1 returned RGS4 block inactive, RGS4 pot inactive, MrgX1 antag inactive, MrgX1 agonist inactive and MrgX1 allo act 8.95*.
Screening CCN(CC)c1nc2c(c(=O)n(C)c(=O)n2C)n1CCCc1ccccc1 returned RGS4 block inactive, RGS4 pot inactive, MrgX1 antag inactive, MrgX1 agonist inactive and MrgX1 allo act inactive.
Cc1ccc(N=Cc2sc(O)c3ccccc23)c(C)c1 was read as RGS4 block inactive, RGS4 pot inactive, MrgX1 antag inactive, MrgX1 agonist inactive and MrgX1 allo act inactive.
For CN(C(=O)C(C)(C)C)c1ccc(OCC(=O)N2CCc3ccccc3C2)cc1 the results were RGS4 block inactive, RGS4 pot -7.43*, MrgX1 antag inactive, MrgX1 agonist inactive and MrgX1 allo act inactive.
CC(C)CN(C(=O)c1ccc([N+](=O)[O-])s1)c1c(N)n(Cc2ccccc2)c(=O)[nH]c1=O was read as RGS4 block inactive, RGS4 pot inactive, MrgX1 antag inactive, MrgX1 agonist inactive and MrgX1 allo act inactive.
For COc1ccc(N2CCN(CNC(=O)c3ccccc3)CC2)cc1 the results were RGS4 block inactive, RGS4 pot inactive, MrgX1 antag inactive, MrgX1 agonist inactive and MrgX1 allo act inactive.
Screening OCC[C@@H]1C[C@@H](O)[C@H](O)[C@@]2(OCCc3ccccc32)O1 returned RGS4 block inactive, RGS4 pot inactive, MrgX1 antag inactive, MrgX1 agonist inactive and MrgX1 allo act inactive.
For CCOc1ccc2[nH]c(=O)c(CN(Cc3nnnn3Cc3ccco3)C3CCCCC3)cc2c1 the results were RGS4 block inactive, RGS4 pot inactive, MrgX1 antag inactive, MrgX1 agonist 26.6* and MrgX1 allo act inactive.
N=c1c(-c2nc3ccccc3[nH]2)cc(C(=O)c2ccco2)nn1-c1ccccc1 was read as RGS4 block inactive, RGS4 pot inactive, MrgX1 antag inactive, MrgX1 agonist inactive and MrgX1 allo act inactive.
CCOc1ccc(NS(=O)(=O)c2cc(C(=O)N(CC)CC(=O)NCc3cccs3)ccc2C)cc1 was read as RGS4 block inactive, RGS4 pot inactive, MrgX1 antag inactive, MrgX1 agonist inactive and MrgX1 allo act inactive.
O=C(Nc1cc(S(=O)(=O)N2CCCCC2)ccc1O)c1ccccc1NS(=O)(=O)c1ccc(F)c(F)c1 was read as RGS4 block inactive, RGS4 pot inactive, MrgX1 antag inactive, MrgX1 agonist inactive and MrgX1 allo act inactive.
`O=C(O)Cn1nnnc1SCC(=O)Nc1ccc(F)cc1F` gave RGS4 block inactive, RGS4 pot inactive, MrgX1 antag inactive, MrgX1 agonist inactive and MrgX1 allo act inactive.
Cc1cccc(NC(=S)N2CCN(S(C)(=O)=O)CC2)c1 was read as RGS4 block inactive, RGS4 pot inactive, MrgX1 antag inactive, MrgX1 agonist inactive and MrgX1 allo act inactive.
`O=C(O)CCC1c2cc3c4cc2OC2Oc5cc6c(cc51)C(CCC(=O)O)c1cc5c7cc1OC(O6)c1cc6cc(c1)Oc1cc(cc(C(=O)O)c1)Oc1cc8cc(c1)C(Oc1cc(c(cc1C5CCC(=O)O)C3CCC(=O)O)OC(O4)c1cc(cc(c1)Oc1cc(cc(C(=O)O)c1)O8)Oc1cc(cc(C(=O)O)c1)Oc1cc(cc2c1)Oc1cc(cc(C(=O)O)c1)O6)O7` (stereo not given) gave RGS4 block inactive, RGS4 pot inactive, MrgX1 antag inactive, MrgX1 agonist 29.3* and MrgX1 allo act inactive.
`O=[N+]([O-])c1cccc(S(=O)(=O)N/N=C/c2ccc(O)cc2)c1` gave RGS4 block inactive, RGS4 pot inactive, MrgX1 antag inactive, MrgX1 agonist inactive and MrgX1 allo act 6.62*.
For N=c1c(-c2nc3ccccc3[nH]2)cc(C(=O)c2cccs2)nn1-c1ccccc1 the results were RGS4 block inactive, RGS4 pot -8.56*, MrgX1 antag inactive, MrgX1 agonist inactive and MrgX1 allo act inactive.
CC1(c2ccc(OC(F)F)cc2)NC(=O)N(CC(=O)Nc2ccc3[nH]c(=O)[nH]c3c2)C1=O (stereo not given) was read as RGS4 block inactive, RGS4 pot inactive, MrgX1 antag inactive, MrgX1 agonist inactive and MrgX1 allo act inactive.
`Brc1cccc(-c2nc3cccnc3nc2-c2cccc(Br)c2)c1` gave RGS4 block inactive, RGS4 pot -7.03*, MrgX1 antag inactive, MrgX1 agonist inactive and MrgX1 allo act inactive.
`COc1cc2c(cc1NC(=O)CSc1ccc(C)cc1)oc1ccccc12` gave RGS4 block inactive, RGS4 pot inactive, MrgX1 antag inactive, MrgX1 agonist inactive and MrgX1 allo act inactive.
`CCOc1ccc2nc3cc(NCc4ccc(OC)cc4)ccc3c(N)c2c1` gave RGS4 block inactive, RGS4 pot -7.56*, MrgX1 antag inactive, MrgX1 agonist inactive and MrgX1 allo act inactive.
Screening O=C(NCc1ccccc1Cl)c1cnc2n(c1=O)CCS2 returned RGS4 block inactive, RGS4 pot inactive, MrgX1 antag -4.73*, MrgX1 agonist inactive and MrgX1 allo act inactive.

Screens: PubChem BioAssay, Johns Hopkins Ion Channel Center
